“And” between values parts separate entries of the source, which are not always exact repeats. Equal entries are not always repeated.
Legend:
[1] = test system: Rattus norvegicus; assay: Biodistribution in the thyroid of rat, 2 min after administration; assay type: ADME, organism-based, Thyroid gland; conditions: in vivo
Procedure, shortened: (§1)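 Male Sprague-Dawley rats (200-300 g) under ether anesthesia were given the 99mTc complex (0.5-20 μCi in 0.2 mL saline) iv via the femoral vein. Organs were taken at 2 or 15 min. Uptake is reported as % dose/organ, found by comparing tissue radioactivity with dilutions of the injected dose.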

[2] = test system: Rattus norvegicus; assay: Biodistribution in the stomach of rat, 2 min after administration; assay type: ADME, organism-based; conditions: in vivo; procedure, shortened: as §1
[3] = test system: Rattus norvegicus; assay: Biodistribution in the kidneys of rat, 15 min after administration; assay type: ADME, organism-based, Kidney; conditions: in vivo, 0.25 h; procedure, shortened: as §1
[4] = test system: Rattus norvegicus; assay: Biodistribution in the brain blood of rat, 2 min after administration; assay type: ADME, organism-based; conditions: in vivo
Procedure, shortened: (§2)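 Rats (male Sprague-Dawley, 200-300 g) received the 99mTc complex iv (femoral vein, ether anesthesia; 0.5-20 μCi in 0.2 mL saline) and were sampled at 2 or 15 min. % dose/organ was converted to % dose/gram using mean organ weights (brain 1.65 g, blood 18 g). Brain:blood ratio was taken from these % dose/gram values.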

[5] = test system: Rattus norvegicus; assay: Biodistribution in the skin of rat, 15 min after administration; assay type: ADME, organism-based, Zone of skin; conditions: in vivo, 0.25 h; procedure, shortened: as §1
[6] = test system: Rattus norvegicus; assay: Biodistribution in the liver of rat, 15 min after administration; assay type: ADME, organism-based; conditions: in vivo, 0.25 h; procedure, shortened: as §1
[7] = test system: Rattus norvegicus; assay: Biodistribution in the muscle of rat, 2 min after administration; assay type: ADME, organism-based, Muscle tissue; conditions: in vivo; procedure, shortened: as §1
[8] = test system: Rattus norvegicus; assay: Biodistribution in the muscle of rat, 15 min after administration; assay type: ADME, organism-based, Muscle tissue; conditions: in vivo, 0.25 h; procedure, shortened: as §1
[9] = test system: Rattus norvegicus; assay: Biodistribution in the brain blood of rat, 15 min after administration; assay type: ADME, organism-based; conditions: in vivo, 0.25 h; procedure, shortened: as §2
[10] = test system: Rattus norvegicus; assay: Biodistribution in the thyroid of rat, 15 min after administration; assay type: ADME, organism-based, Thyroid gland; conditions: in vivo, 0.25 h; procedure, shortened: as §1
[11] = test system: Rattus norvegicus; assay: Biodistribution in the heart of rat, 2 min after administration; assay type: ADME, organism-based; conditions: in vivo; procedure, shortened: as §1
[12] = test system: Rattus norvegicus; assay: Biodistribution in the heart of rat, 15 min after administration; assay type: ADME, organism-based; conditions: in vivo, 0.25 h; procedure, shortened: as §1
[13] = test system: Rattus norvegicus; assay: Biodistribution in the skin of rat, 2 min after administration; assay type: ADME, organism-based, Zone of skin; conditions: in vivo; procedure, shortened: as §1
[14] = test system: Rattus norvegicus; assay: Biodistribution in the blood of rat, 2 min after administration; assay type: ADME, organism-based; conditions: in vivo; procedure, shortened: as §1
[15] = test system: Rattus norvegicus; assay: Biodistribution in the blood of rat, 15 min after administration; assay type: ADME, organism-based; conditions: in vivo, 0.25 h; procedure, shortened: as §1
[16] = test system: Rattus norvegicus; assay: Biodistribution in the lungs of rat, 2 min after administration; assay type: ADME, organism-based, Lung; conditions: in vivo; procedure, shortened: as §1
[17] = test system: Rattus norvegicus; assay: Biodistribution in the lungs of rat, 15 min after administration; assay type: ADME, organism-based, Lung; conditions: in vivo, 0.25 h; procedure, shortened: as §1
[18] = test system: Rattus norvegicus; assay: Biodistribution in the stomach of rat, 15 min after administration; assay type: ADME, organism-based; conditions: in vivo, 0.25 h; procedure, shortened: as §1
[19] = test system: Rattus norvegicus; assay: Biodistribution in the spleen of rat, 2 min after administration; assay type: ADME, organism-based; conditions: in vivo; procedure, shortened: as §1
[20] = test system: Rattus norvegicus; assay: Biodistribution in the brain of rat, 15 min after administration; assay type: ADME, organism-based; conditions: in vivo, 0.25 h; procedure, shortened: as §1
[21] = test system: Rattus norvegicus; assay: Biodistribution in the kidneys of rat, 2 min after administration; assay type: ADME, organism-based, Kidney; conditions: in vivo; procedure, shortened: as §1
[22] = test system: Rattus norvegicus; assay: Biodistribution in the spleen of rat, 15 min after administration; assay type: ADME, organism-based; conditions: in vivo, 0.25 h; procedure, shortened: as §1

Biodistribution [1]: 0.22%
Biodistribution [2]: 1.85%
Biodistribution [3]: 2.22%
Biodistribution [4]: 5.33%
Biodistribution [5]: 15.7%
Biodistribution [6]: 18.6%
Biodistribution [7]: 8.43%
Biodistribution [8]: 18.1%
Biodistribution [9]: 5.82%
Biodistribution [10]: 0.07%
Biodistribution [11]: 2.46%
Biodistribution [12]: 0.43%
Biodistribution [13]: 9.18%
Biodistribution [14]: 5.37% and 2.46%
Biodistribution [15]: 2.04%
Biodistribution [16]: 9.18% and 2.77%
Biodistribution [17]: 3.38%
Biodistribution [18]: 4.51%
Biodistribution [19]: 0.7%
Biodistribution [20]: 1.08%
Biodistribution [21]: 7.8%
Biodistribution [22]: 0.79%
Substance: (Syn-isomer) 99mTc-2,3-bis(2-thioacetamido)propanate

Source: ChEMBL document CHEMBL1124396, “New brain perfusion imaging agents based on 99mTc-bis(aminoethanethiol) complexes: stereoisomers and biodistribution” (J Med Chem, 1989)
